We go through 18 compounds from ChEMBL document CHEMBL1177781, “Synthesis and SAR of potent inhibitors of the Hepatitis C virus NS3/4A protease: exploration of P2 quinazoline substituents” (Bioorg Med Chem Lett, 2010).

Data set [1] is described as follows: Inhibition of HCV 1a NS3/4A protease. Also noted: species or system Hepatitis C virus subtype 1a. The essentials: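 Enzyme inhibition was determined as Ki against recombinant full-length NS3 enzyme, following a literature procedure, in an external laboratory.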
The next data set has as its system Hepatitis C virus. The data set can be described thus: Antiviral activity against HCV1b infected in human Huh7 cells assessed as inhibition viral subgenomic replication. In kind it is functional, organism-based, Hepacivirus hominis. The conditions noted are these: genotype 1b, Huh-7. In short, it runs like this: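 Cell-based EC50 was measured in Huh7 cells carrying the subgenomic bicistronic HCV replicon clone ET, with a luciferase read-out.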

For the next data set, the system named is Liver microsomes. In words: Intrinsic clearance in human liver microsomes. In kind it is ADME, Microsome. In short, it runs like this:
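Metabolic stability in human liver microsomes was expressed as intrinsic clearance (Cl_int, µL/min/mg).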
On the technique in general: Liver microsomes are vesicles of endoplasmic reticulum, rich in cytochrome P450 enzymes.

A short description of data set [2]: Apparent permeability across human Caco-2 cells. The format is ADME, cell-based.
Data set [3] can be described thus: (§1) Clearance in Sprague-Dawley rat at 2 mg/kg, iv. The format is ADME, organism-based. Also noted: dose 2 mg/kg, route intravenous. The conditions noted are these: Sprague-Dawley, in vivo. In short, it runs like this:
(§2)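 Male Sprague–Dawley rats (n = 2 per route) received a single intravenous dose (2 mg base-equiv/kg) or an oral dose. Mean plasma levels were followed to derive Cl, Vdss, AUC, Cmax, Tmax, T1/2 and F. Liver-to-plasma ratio was determined at 6 h.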

A short description of data set [4]: AUC in Sprague-Dawley rat at 10 mg/kg, po. In kind it is ADME, organism-based. Further details: dose 10 mg/kg, route oral. The conditions noted are these: plasma. The essentials: as §2
A short description of data set [5]: Cmax in Sprague-Dawley rat at 10 mg/kg, po. The format is ADME, organism-based. Also noted: dose 10 mg/kg, route oral. The conditions noted are these: in vivo. In short, it runs like this:
as §2

The nature of data set [6]: Tmax in Sprague-Dawley rat at 10 mg/kg, po. In kind it is ADME, organism-based. Also noted: dose 10 mg/kg, route oral. The conditions noted are these: in vivo. The essentials: as §2
Data set [7] in a line: Half life in Sprague-Dawley rat at 10 mg/kg, po. In kind it is ADME, organism-based. Also noted: dose 10 mg/kg, route oral. The conditions noted are these: in vivo. The essentials: as §2
Data set [8] can be described thus: Oral bioavailability in Sprague-Dawley rat at 10 mg/kg. In kind it is ADME, organism-based. Particulars: in vivo. In short, it runs like this: as §2
The subject of data set [9] is Rattus norvegicus. The description is as §1. In kind it is ADME, organism-based. Further details: dose 2 mg/kg, route intravenous. The conditions noted are these: in vivo. The essentials: as §2
Data set [10] deals with Rattus norvegicus. In words: AUC in Sprague-Dawley rat at 2 mg/kg, iv. The format is ADME, organism-based, Plasma. Particulars: in vivo. Also noted: dose 2 mg/kg, route intravenous. The essentials: as §2
Data set [11] can be described thus: Ratio of drug level in liver to plasma in Sprague-Dawley rat at 2 mg/kg, iv after 6 hrs. The format is ADME, organism-based. Also noted: dose 2 mg/kg, route intravenous. The essentials: as §2
Data set [12] in a line: Ratio of drug level in liver to plasma in Sprague-Dawley rat at 10 mg/kg, po after 6 hrs. The format is ADME, organism-based. Also noted: dose 10 mg/kg, route oral. In short, it runs like this:
as §2

In general, Ki refers to a dissociation constant, usually derived from enzyme kinetics or from competition with a known ligand. In general, EC50 refers to the concentration that produces a half-maximal response. In general, Papp refers to the rate of passage across a membrane or cell layer, normalised by area and donor concentration. The compound `CN1CCCC/C=C\[C@@H]2C[C@@]2(C(=O)NS(=O)(=O)C2CC2)NC(=O)[C@@H]2C[C@@H](Oc3nc(-c4ccccc4)nc4ccccc34)C[C@H]2C1=O` returned a Ki in [1] of 0.4 nM. The EC50 in the data set on Hepatitis C virus was 52 nM. In addition, the CL with Liver microsomes worked out at 58 µL/min. The Papp in data set [2] amounted to 21 ×10⁻⁶ cm/s.
Regarding `CN1CCCC/C=C\[C@@H]2C[C@@]2(C(=O)NS(=O)(=O)C2CC2)NC(=O)[C@@H]2C[C@@H](Oc3nc(N4CCOCC4)nc4ccccc34)C[C@H]2C1=O`, in [1], the affinity, expressed as Ki, was 6.2 nM. For the same compound, the EC50 in the data set with Hepatitis C virus was found to be 390 nM.
The matching figures for `CN1CCN(c2nc(O[C@@H]3C[C@H]4C(=O)N[C@]5(C(=O)NS(=O)(=O)C6CC6)C[C@H]5/C=C\CCCCN(C)C(=O)[C@@H]4C3)c3ccccc3n2)CC1`: 1.2 nM and 830 nM.
The matching figures for `CC(C)c1csc(-c2nc(O[C@@H]3C[C@H]4C(=O)N[C@]5(C(=O)NS(=O)(=O)C6CC6)C[C@H]5/C=C\CCCCN(C)C(=O)[C@@H]4C3)c3ccccc3n2)n1`: 0.8 nM and 120 nM.
Turning to `COc1ccc2c(O[C@@H]3C[C@H]4C(=O)N[C@]5(C(=O)NS(=O)(=O)C6CC6)C[C@H]5/C=C\CCCCN(C)C(=O)[C@@H]4C3)nc(-c3ccccc3)nc2c1`, in [1], the Ki is 0.4 nM. Further, the EC50 with Hepatitis C virus stood at 14 nM. In the data set on Liver microsomes, this compound had a CL of 88 µL/min. Besides, the Papp in data set [2] was found to be 13 ×10⁻⁶ cm/s.
In [1], `COc1ccc2c(O[C@@H]3C[C@H]4C(=O)N[C@]5(C(=O)NS(=O)(=O)C6CC6)C[C@H]5/C=C\CCCCN(C)C(=O)[C@@H]4C3)nc(-c3nc(C(C)C)cs3)nc2c1` yielded a Ki of 1.2 nM. Besides, the EC50 in the data set with Hepatitis C virus stood at 58 nM. In the data set with Liver microsomes, this compound came in with a CL of 76 µL/min.
On to `COc1ccc2c(O[C@@H]3C[C@H]4C(=O)N[C@]5(C(=O)NS(=O)(=O)C6CC6)C[C@H]5/C=C\CCCCN(C)C(=O)[C@@H]4C3)nc(-c3ccc(F)cc3)nc2c1`, for which the inhibition constant (Ki) in data set [1] stood at 0.2 nM. For the same compound, the concentration for a half-maximal effect (EC50) with Hepatitis C virus was found to be 11 nM. The same compound gave a CL in the data set on Liver microsomes of 32 µL/min. Besides, the apparent permeability (Papp) in data set [2] was determined as 20 ×10⁻⁶ cm/s.
In general, clearance refers to a measure of how efficiently the substance is removed, as volume per time. Low values mean a low capacity for elimination, high ones a high capacity for elimination. As a reminder, the AUC is concentration integrated over time. The low end stands for less exposure, the high end for more exposure. The term Cmax denotes the highest concentration seen after dosing. As a reminder, the Tmax is the time at which the peak concentration occurs. As usually defined, the half-life is how long it takes for the measured level to halve. Read a high half-life as slow loss. Usually bioavailability stands for the share of a dose that reaches the circulation, judged against a reference dose that is usually intravenous. Turning to `COc1ccc2c(O[C@@H]3C[C@H]4C(=O)N[C@]5(C(=O)NS(=O)(=O)C6CC6)C[C@H]5/C=C\CCCCN(C)C(=O)[C@@H]4C3)nc(-c3ccccc3)nc2c1C`, affinity in data set [1] was put at a Ki of 0.1 nM. The EC50 with Hepatitis C virus was 5 nM. In the data set with Liver microsomes, this compound registered a CL below 6 µL/min. Besides, the Papp in data set [2] is 13 ×10⁻⁶ cm/s. The clearance in data set [3] is 16.7 mL/min/kg. The AUC in data set [4] was 3.3 µM·h. In data set [5], this compound displayed a Cmax of 660 nM. Moreover, in [6], the Tmax is 2 h. This compound also had a half-life in [7] of 3.8 h. In data set [8], this compound displayed a bioavailability of 40%.
In data set [1], `COc1ccc(-c2nc(O[C@@H]3C[C@H]4C(=O)N[C@]5(C(=O)NS(=O)(=O)C6CC6)C[C@H]5/C=C\CCCCN(C)C(=O)[C@@H]4C3)c3ccc(OC)c(C)c3n2)cc1` yielded a Ki of 0.6 nM. In the data set on Hepatitis C virus, the EC50 was 8 nM. For the same compound, in the data set with Liver microsomes, the CL worked out at 11 µL/min. For the same compound, the Papp in data set [2] is 9 ×10⁻⁶ cm/s.
For `COc1ccc2c(O[C@@H]3C[C@H]4C(=O)N[C@]5(C(=O)NS(=O)(=O)C6CC6)C[C@H]5/C=C\CCCCN(C)C(=O)[C@@H]4C3)ncnc2c1C`, the Ki in [1] was above 1000 nM. Also, in the data set on Hepatitis C virus, the concentration for a half-maximal effect (EC50) was above 1000 nM.
One may read the Kp as the ratio of the level in a tissue or fluid to that in plasma or blood. In turn, `COc1ccc2c(O[C@@H]3C[C@H]4C(=O)N[C@]5(C(=O)NS(=O)(=O)C6CC6)C[C@H]5/C=C\CCCCN(C)C(=O)N4C3)nc(-c3ccccc3)nc2c1C` returned a Ki in data set [1] of 0.2 nM. Further, the EC50 in the data set on Hepatitis C virus is 11 nM. Also, the values for the CL in the data set on Liver microsomes and in the data set with Rattus norvegicus [9] were 17 µL/min and 11.5 mL/min/kg, respectively. Moreover, the Papp in [2] stood at 26 ×10⁻⁶ cm/s. Also, the AUC in the data set with Rattus norvegicus [10] was found to be 8.4 µM·h; in data set [4], 15 µM·h. For the same compound, the Kp at 6 h in [11] was found to be 38; in data set [12], 32. The Cmax in data set [5] was found to be 3400 nM. For the same compound, the Tmax in [6] amounted to 5 h. The same compound returned a bioavailability in [8] of 73%.
Turning to `COc1ccc2c(O[C@@H]3C[C@H]4C(=O)N[C@]5(C(=O)NS(=O)(=O)C6CC6)C[C@H]5/C=C\CCCCN(C)C(=O)N4C3)nc(-c3ccc(F)cc3)nc2c1C`, in [1], affinity was put at a Ki of 0.3 nM. Besides, the EC50 in the data set on Hepatitis C virus turned out to be 16 nM. In the data set with Liver microsomes, this compound returned a CL below 6 µL/min. The Papp in data set [2] turned out to be 32 ×10⁻⁶ cm/s. This compound also had a clearance in data set [3] of 9.33 mL/min/kg. The compound further yielded an AUC in data set [4] of 11 µM·h. The same compound displayed a Cmax in data set [5] of 2600 nM. Moreover, in [6], the time to peak (Tmax) was 5 h. The Kp at 6 h in data set [12] worked out at 42.
For the compound `COc1ccc(-c2nc(O[C@@H]3C[C@H]4C(=O)N[C@]5(C(=O)NS(=O)(=O)C6CC6)C[C@H]5/C=C\CCCCN(C)C(=O)N4C3)c3ccc(OC)c(C)c3n2)cc1`, affinity in [1] was put at a Ki of 0.6 nM. Also, in the data set with Hepatitis C virus, the EC50 was determined as 3 nM. Besides, the CL with Liver microsomes is 8 µL/min. Also, the Papp in data set [2] came to 33 ×10⁻⁶ cm/s.
Compound `COc1ccc2c(O[C@@H]3C[C@H]4C(=O)N[C@]5(C(=O)NS(=O)(=O)C6CC6)C[C@H]5/C=C\CCCCN(C)C(=O)N4C3)nc(-c3cccc(C)n3)nc2c1C` came in with a Ki in data set [1] of 0.9 nM. Also, in the data set on Hepatitis C virus, the concentration giving a half-maximal response (EC50) is 130 nM.
The like results for `COc1ccc2c(O[C@@H]3C[C@H]4C(=O)N[C@]5(C(=O)NS(=O)(=O)C6CC6)C[C@H]5/C=C\CCCCN(C)C(=O)N4C3)nc(-c3cccnc3)nc2c1C` were, in that order, 2.8 nM and 13 nM.
`COc1ccc2c(O[C@@H]3C[C@H]4C(=O)N[C@]5(C(=O)NS(=O)(=O)C6CC6)C[C@H]5/C=C\CCCCN(C)C(=O)N4C3)nc(-c3ccncc3)nc2c1C` showed an inhibitory constant (Ki) in data set [1] of 0.2 nM. The EC50 with Hepatitis C virus turned out to be 7 nM. Moreover, the CL in the data set with Liver microsomes was 14 µL/min. The Papp in data set [2] is 0.4 ×10⁻⁶ cm/s.
The like results for `COc1ccc2c(O[C@@H]3C[C@H]4C(=O)N[C@]5(C(=O)NS(=O)(=O)C6CC6)C[C@H]5/C=C\CCCCCNC(=O)N4C3)nc(-c3ccccc3)nc2c1C` were, in that order, 0.3 nM, 23 nM, 26 µL/min and 38 ×10⁻⁶ cm/s.
Compound `COc1ccc2c(O[C@@H]3C[C@H]4C(=O)N[C@]5(C(=O)NS(=O)(=O)C6CC6)C[C@H]5/C=C\CCCCCNC(=O)N4C3)nc(-c3ccc(F)cc3)nc2c1C` yielded a Ki in data set [1] of 0.2 nM. Further, the half-maximal effective concentration (EC50) with Hepatitis C virus amounted to 16 nM. In the data set on Liver microsomes, this compound gave a CL of 20 µL/min. Moreover, the Papp in data set [2] was 32 ×10⁻⁶ cm/s. In addition, the clearance in data set [3] was 26.7 mL/min/kg. The figures for the Kp at 6 h in [11] and in [12] were 2.5 and 100, respectively. Also, the AUC in data set [4] is 1.7 µM·h. This compound showed a peak concentration (Cmax) in data set [5] of 390 nM. For the same compound, the Tmax in data set [6] is 2 h. This compound had a bioavailability in data set [8] of 38%.
